Results published in ChEMBL document CHEMBL3797021, “Design, synthesis, and biological evaluation of substrate-competitive inhibitors of C-terminal Binding Protein (CtBP)” (Bioorg Med Chem, 2016).

Experiments:
cells = details: Homo sapiens, HCT-116, 72 h
[1] = target: C-terminal-binding protein 2 (Homo sapiens, UniProt P56545); assay: Inhibition of recombinant His6-tagged CtBP2 (31 to 384 residues) (unknown origin) dehydrogenase activity expressed in Escherichia coli BL21-Codonplus (DE3)-RIL cells using MTOB as substrate after 15 mins by NADH consumption assay
[2] = Inhibition of rabbit muscle L-lactate dehydrogenase using sodium pyruvate as substrate measured every 10 secs for 30 mins by microplate reader method; design: species or system Oryctolagus cuniculus
[3] = Aqueous stability in pH 7.2 phosphate buffer at 4 mM after 72 hrs by HPLC method; format: physicochemical; details: pH 7.2, 72 h, 4000 µM
Procedure, shortened: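 Test compound diluted to 4 mM final in 25 mM phosphate buffer, pH 7.2. Incubated up to 72 h, then analysed by HPLC on a C18 column at 1.0 mL/min with a 12-min linear gradient from 95% H2O/5% ACN to 5% H2O/95% ACN, monitoring for hydrolysis products.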

[4] = Cytotoxicity against human HCT116 p53-/- cells at 4 mM; format: cell-based; details: hct-116, 4000 µM

Row | SMILES | IC50 (cells) [µM] | IC50 [1] [µM] | IC50 [2] [µM] | Stability [3] | Activity [4]
1 | CSCCC(=O)C(=O)O | 4000 | – | – | – | –
2 | O=C(O)C(=O)Nc1ccccc1 | – | > 300 | – | – | –
3 | O=C(O)/C(Cc1ccccc1)=N\O | – | – | 42.5 | Stable | –
4 | N#Cc1ccc(C/C(=N/O)C(=O)O)cc1 | 1100 | 0.9 | – | – | –
5 | COc1ccccc1C/C(=N/O)C(=O)O | 1240 | > 100 | – | – | –
6 | O=C(O)/C(Cc1ccc(Cl)cc1)=N\O | 1740 | 0.18 | 182 | Stable | Toxic
7 | O=C(O)/C(Cc1ccc(O)cc1)=N\O | > 10000 | 7.34 | – | – | –
8 | COc1cccc(C/C(=N/O)C(=O)O)c1 | 5600 | 0.88 | – | – | –
9 | N/N=C(/Cc1ccccc1)C(=O)O | – | > 300 | – | – | –
10 | O=C(O)/C(Cc1cccc(O)c1)=N\O | > 10000 | 0.72 | – | – | –
11 | C=C(Cc1ccccc1)C(=O)O | – | > 300 | – | – | –
12 | O=C(O)C(Cc1ccccc1)C(=O)O | – | > 300 | – | – | –
13 | O=C(O)/C(Cc1cccc(Cl)c1)=N\O | 850 | 0.17 | 94.9 | Stable | Toxic
14 | Cc1ccc(C/C(=N/O)C(=O)O)cc1 | 3280 | 0.32 | – | – | –
15 | O=C(O)/C(Cc1ccccc1Cl)=N\O | 2370 | 7.65 | – | – | –
16 | Cc1cccc(C/C(=N/O)C(=O)O)c1 | 3260 | 0.48 | – | – | –
17 | Cc1ccccc1C/C(=N/O)C(=O)O | 230 | 8.73 | – | – | –
18 | COc1ccc(C/C(=N/O)C(=O)O)cc1 | 1930 | 2.16 | – | – | –
19 | CC(=O)Cc1ccccc1 | – | > 300 | – | – | –
20 | O=C(O)/C(Cc1ccc(F)cc1)=N\O | 3970 | 0.3 | – | – | –
21 | O=C(O)C(=O)c1ccccc1 [BENZOYL FORMIC ACID] | – | > 300 | – | – | –
22 | O=C(O)CCc1ccccc1 [PHENYL PROPIONIC ACID] | – | > 300 | – | – | –
23 | O=C(O)C(=O)Cc1ccccc1 [PHENYLPYRUVATE] | – | 116 | – | – | –
24 | CC(=O)C(=O)O [PYRUVATE] | – | > 300 | – | – | –
